In publication PMC2834294 (Chemistry & biology, 2010):

Columns and labels:
TRPML1(NC) = TRPML1(NC) (Homo sapiens, UniProt Q9GZU1); assay: Fura-2 calcium imaging, HEK293 cells expressing TRPML1; format: cell-based; conditions: 10 µM, plasma membrane-localized TRPML1 variant
Procedure, shortened: (§1)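 HEK293 cells were transiently transfected (Genejammer) with the human channel construct or YFP control and measured 24 h later. Cells on glass coverslips were loaded with 4 µM fura-2-AM in bath solution (mM: 138 NaCl, 6 KCl, 2 MgCl2, 2 CaCl2, 10 HEPES, 5.5 D-glucose; pH 7.4). Compounds were applied at 10 µM and the F340/F380 ratio recorded. Values are mean ± SEM, n≥3.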

TRPML3 [1] = biological target: T1, TRPML3 (Homo sapiens, UniProt Q8TDD5); assay: Whole-cell patch-clamp, HEK293 cells transiently transfected with TRPML3; format: cell-based
T1 sequence (Q8TDD5 1-553): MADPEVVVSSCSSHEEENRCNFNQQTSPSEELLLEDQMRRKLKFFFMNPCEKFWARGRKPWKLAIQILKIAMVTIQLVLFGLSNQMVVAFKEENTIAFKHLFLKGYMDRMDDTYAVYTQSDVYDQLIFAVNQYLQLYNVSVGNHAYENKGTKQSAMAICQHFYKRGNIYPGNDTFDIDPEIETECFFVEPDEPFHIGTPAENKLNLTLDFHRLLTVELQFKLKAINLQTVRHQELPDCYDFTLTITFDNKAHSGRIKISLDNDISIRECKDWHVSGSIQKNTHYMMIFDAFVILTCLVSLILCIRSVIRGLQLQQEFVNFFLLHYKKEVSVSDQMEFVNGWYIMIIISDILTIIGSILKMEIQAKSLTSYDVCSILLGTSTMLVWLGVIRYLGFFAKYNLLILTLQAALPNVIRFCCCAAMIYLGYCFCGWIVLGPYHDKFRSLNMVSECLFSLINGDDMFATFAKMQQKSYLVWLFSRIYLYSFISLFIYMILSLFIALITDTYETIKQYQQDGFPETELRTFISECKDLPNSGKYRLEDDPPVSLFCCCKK
Procedure, shortened: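 Whole-cell patch clamp was done on HEK293 cells 24 h after transient transfection with human TRPML3 or YFP; constitutively active TRPML3(A419P) cells served as positive control. Bath solution (mM): 138 NaCl, 5.4 KCl, 2 MgCl2, 2 CaCl2, 10 HEPES, 10 d-glucose; pH 7.4. Pipette solution (mM): 140 CsCl, 10 HEPES, 3 ATP-Na, 1 BAPTA, 2 MgCl2; pH 7.2. Compounds at 10 µM were perfused. Capacitance-normalized current at −80 mV is reported as mean ± SEM, n≥3.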

[2] = test system: TRPM2, TRPV2, TRPC3, TRPN1, TRPA1; assay: Fura-2 calcium imaging selectivity, HEK293 cells expressing other TRP channels; format: cell-based
Procedure, shortened: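 HEK293 cells were transiently transfected (Genejammer) with expression vectors for each TRP channel and measured 24 h later. Cells on coverslips were loaded with 4 μM fura-2-AM in bath solution (mM: 138 NaCl, 6 KCl, 2 MgCl₂, 2 CaCl₂, 10 HEPES, 5.5 D-glucose, pH 7.4). [Ca²⁺]i increases to 10 µM test compound were imaged on a monochromator-based system.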

TRPML3 [3] = format: cell-based
Procedure, shortened: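 Whole-cell recordings used HEK293 cells expressing TRPML3 with 100% series-resistance compensation. Pipette solution (mM): 140 CsCl, 10 HEPES, 3 ATP-Na, 1 BAPTA, 2 MgCl2; pH 7.2. Compound at 10 µM was perfused in endolymph-like solution (mM: 2 NaCl, 150 KCl, 0.25 CaCl2, 10 HEPES, 10 glucose; pH 7.4) or in standard bath. Inward current at −80 mV was normalized to capacitance.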

[4] = biological target: T2, TRPML3 coexpressed with TRPML1 (Homo sapiens, UniProt Q8TDD5); assay: Calcium imaging, HEK293 cells coexpressing TRPML3 with TRPML1; format: cell-based; conditions: 10 µM
T2 sequence (Q8TDD5 1-553): T1 sequence (Q8TDD5 1-553)
Procedure, shortened: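 Human TRPML3 and TRPML1 were transiently coexpressed in HEK293 cells (Genejammer) and imaged 24 h post-transfection. Cells on glass coverslips were loaded with 4 μM fura-2-AM in bath solution (mM: 138 NaCl, 6 KCl, 2 MgCl₂, 2 CaCl₂, 10 HEPES, 5.5 D-glucose, pH 7.4) and read on a monochromator imaging system. Test compound was 10 μM. Mean ± SEM, n≥3 independent experiments, 20–30 cells each.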

[5] = test system: primary human epidermal melanocytes; assay: Calcium imaging in primary human epidermal melanocytes; format: cell-based; conditions: concentrations up-to 100 µM; SN-2 at 30 µM and 100 µM
Procedure, shortened: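 Primary neonatal human epidermal melanocytes were cultured in medium 254 with HMGS at 37 °C and 5% CO2. Intracellular Ca2+ was imaged after applying compounds at 100 µM, with one compound also at 30 µM. Data are mean ± SEM from more than 3 independent experiments of 20–30 cells each.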

cochlear hair cells = assay: Recording from acutely isolated cochlear hair cells; format: cell-based, rat; conditions: up-to 100 µM; in SBS, SN-2 also in ELS
danio rerio TRPN1 = danio rerio TRPN1 (Danio rerio, UniProt Q7T1G6); format: cell-based
Procedure, shortened: (§2)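 HEK293 lines stably expressed YFP-fused human TRPML3 or zebrafish TRPN1 (G418 0.8 mg/ml, twice subcloned) and were plated at 1,500 cells/well for 23 h at 37 °C. After Fluo-8 loading (1 h 37 °C, 30 min RT), a 5 s basal read and 120 s post-addition read were taken. Max/basal ratios were normalized to DMSO and carbachol (87 µM).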

TRPML3 [6] = biological target: T1, TRPML3; assay: Fura-2 calcium imaging, HEK293 cells transiently expressing TRPML3; format: cell-based
Procedure, shortened: as §1

[7] = test system: melanocytes expressing dynamin; assay: Calcium imaging, melanocytes transfected with wild type dynamin; format: cell-based, human; conditions: 30 µM
Procedure, shortened: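 Human epidermal melanocytes (medium 254 plus HMGS) were transfected with wild-type dynamin, DynK44A or YFP control. Intracellular Ca2+ was imaged after applying compounds at 30 µM each. Data are mean ± SEM from at least 3 independent experiments of 20–30 cells each.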

TRPML3 [8] = biological target: T1, TRPML3; assay: Excised; format: cell-based
TRPML3 [9] = biological target: T1, TRPML3; format: cell-based; conditions: HEK293, read-out: Max % Activation (TRPML3)
Procedure, shortened: as §2

Chain of danio rerio TRPN1 (Q7T1G6 1-1614): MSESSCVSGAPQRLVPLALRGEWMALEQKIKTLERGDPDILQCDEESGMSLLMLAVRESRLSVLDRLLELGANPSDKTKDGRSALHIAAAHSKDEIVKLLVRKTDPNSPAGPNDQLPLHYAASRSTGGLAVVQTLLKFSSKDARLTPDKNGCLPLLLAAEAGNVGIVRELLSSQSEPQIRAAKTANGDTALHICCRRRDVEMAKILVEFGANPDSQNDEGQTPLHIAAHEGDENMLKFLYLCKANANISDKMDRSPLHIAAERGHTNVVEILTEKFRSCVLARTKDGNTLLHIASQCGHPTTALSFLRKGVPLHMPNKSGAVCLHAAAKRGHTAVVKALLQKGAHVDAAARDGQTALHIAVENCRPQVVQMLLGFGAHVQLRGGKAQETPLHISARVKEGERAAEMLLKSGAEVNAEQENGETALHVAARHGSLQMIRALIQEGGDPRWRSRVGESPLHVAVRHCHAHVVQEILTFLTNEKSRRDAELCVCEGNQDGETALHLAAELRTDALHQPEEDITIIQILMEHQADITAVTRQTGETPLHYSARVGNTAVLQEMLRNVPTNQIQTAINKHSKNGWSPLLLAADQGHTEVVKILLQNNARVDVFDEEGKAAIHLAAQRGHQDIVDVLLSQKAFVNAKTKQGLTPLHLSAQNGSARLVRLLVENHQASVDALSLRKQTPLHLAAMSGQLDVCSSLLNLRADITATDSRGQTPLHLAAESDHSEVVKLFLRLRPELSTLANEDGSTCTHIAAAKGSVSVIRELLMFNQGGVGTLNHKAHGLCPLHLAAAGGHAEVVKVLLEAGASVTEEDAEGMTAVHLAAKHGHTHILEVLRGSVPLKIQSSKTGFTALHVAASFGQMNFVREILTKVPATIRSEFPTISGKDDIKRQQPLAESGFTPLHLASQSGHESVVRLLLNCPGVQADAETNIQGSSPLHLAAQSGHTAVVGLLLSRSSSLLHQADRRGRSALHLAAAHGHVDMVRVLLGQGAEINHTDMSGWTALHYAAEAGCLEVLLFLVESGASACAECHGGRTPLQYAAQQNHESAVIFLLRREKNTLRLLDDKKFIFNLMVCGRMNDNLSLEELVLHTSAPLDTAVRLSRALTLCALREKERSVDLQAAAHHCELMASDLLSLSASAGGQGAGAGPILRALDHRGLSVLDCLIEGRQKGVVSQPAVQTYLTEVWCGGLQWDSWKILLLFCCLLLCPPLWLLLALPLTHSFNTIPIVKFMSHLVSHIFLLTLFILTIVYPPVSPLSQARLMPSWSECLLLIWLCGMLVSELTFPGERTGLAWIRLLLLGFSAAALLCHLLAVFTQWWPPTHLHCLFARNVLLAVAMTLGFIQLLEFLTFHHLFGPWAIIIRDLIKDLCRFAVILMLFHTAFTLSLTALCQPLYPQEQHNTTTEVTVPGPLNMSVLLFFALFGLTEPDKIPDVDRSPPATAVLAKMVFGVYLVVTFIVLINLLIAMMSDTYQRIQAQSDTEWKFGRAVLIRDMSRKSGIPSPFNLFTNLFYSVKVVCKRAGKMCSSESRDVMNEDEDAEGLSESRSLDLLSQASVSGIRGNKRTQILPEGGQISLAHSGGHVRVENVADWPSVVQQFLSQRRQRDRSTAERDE
Chain of TRPML1(NC) (Q9GZU1 17-572 limits assumed): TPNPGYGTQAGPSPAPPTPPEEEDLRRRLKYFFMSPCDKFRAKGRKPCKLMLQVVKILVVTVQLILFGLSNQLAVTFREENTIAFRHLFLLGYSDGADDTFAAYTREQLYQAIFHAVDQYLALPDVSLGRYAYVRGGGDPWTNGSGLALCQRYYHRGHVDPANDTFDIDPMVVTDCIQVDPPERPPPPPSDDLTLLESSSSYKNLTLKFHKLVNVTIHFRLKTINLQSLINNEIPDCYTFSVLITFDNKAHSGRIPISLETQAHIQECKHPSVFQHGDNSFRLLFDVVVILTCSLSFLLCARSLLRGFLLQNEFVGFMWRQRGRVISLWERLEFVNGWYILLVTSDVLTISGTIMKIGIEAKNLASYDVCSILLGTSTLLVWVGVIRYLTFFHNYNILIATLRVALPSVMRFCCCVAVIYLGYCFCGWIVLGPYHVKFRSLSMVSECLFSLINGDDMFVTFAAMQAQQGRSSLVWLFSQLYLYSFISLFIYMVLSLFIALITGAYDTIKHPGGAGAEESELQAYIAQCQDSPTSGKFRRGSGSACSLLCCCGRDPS

SMILES: Cc1cc(C)c(C2=NOC3C4CCC(C4)C23)c(C)c1 (centres unmarked) [SN-2, 5-mesityl-3-oxa-4-azatricyclo[5.2.1.0∼2,6∼]dec-4-ene]
- activation of mutant TRPML1(NC) isoform (TRPML1(NC)): did not show any activity
- nA/pF (-80 mV) (TRPML3) (TRPML3 [1]; current density at −80 mV, 10 µM in standard bath solution, mean ±SEM (n≥3)): −0.30 ±0.07 nA/pF
- average current density relative to constitutively active TRPML3 A419P (TRPML3 [1]; whole-cell, −80 mV): comparable to average current densities obtained from cells expressing the constitutively active varitint-waddler mutant isoform A419P
- activation of other TRP channels tested [2]: did not show any activity on other TRP channels
- increase in current densities, compound + ELS vs ELS alone or compound in SBS (TRPML3 [3]; 10 µM compound, ELS 2 mM Na+, 150 mM K+): ≤ 10 fold
- average current densities, compound + ELS (TRPML3 [3]; 10 µM, at −80 mV): up to 3 nA/pF
- calcium imaging response when TRPML1 was coexpressed with TRPML3 [4]: strong reduction of the calcium imaging responses
- [Ca2+]i response in primary human epidermal melanocytes [5]: elicited a stronger response
- TRPML3 channel activity in cochlear hair cells (cochlear hair cells): Neither compound at concentrations of up-to 100 µM, with or without endolymph-like extracellular solution, elicited TRPML3 channel activity
- EC50 (danio rerio TRPN1): > 29.9 µM
- Emax (danio rerio TRPN1; HEK293, read-out: Max % Activation (Control)): 3 ± 1%
- ⊗F340/F380 (TRPML3) (TRPML3 [6]; 10 µM compound, mean ±SEM (n≥3)): 1.08 ±0.05
- kinetics of intracellular calcium increase (TRPML3 [6]; TRPML3-transfected HEK293 cells): much more rapid increase than the other compounds
- response in melanocytes expressing wild type dynamin [7]: reduction of the response
- conductance of TRPML3 channels (TRPML3 [8]; activated with 10 µM SN-2, at −80 mV, estimate): approximately 10 pS
- TRPML3 activity in excised patches (TRPML3 [8]; patches held at −80 mV): markedly increased TRPML3 activity
- Emax (TRPML3 [9]): 149 ± 11%
